In ChEMBL document CHEMBL2021866, “Design, synthesis, and pharmacological evaluation of benzamide derivatives as glucokinase activators” (Bioorg Med Chem, 2012):

Key:
[1] = target: T1, Hexokinase-4 (Homo sapiens) (UniProt P35557); assay: Activation of human recombinant glucokinase expressed in Escherichia coli BL21(DE3) coexpressing G6PDH assessed as glucose 6-phosphate formation by spectrometric analysis relative to control
T1 sequence (whole entry): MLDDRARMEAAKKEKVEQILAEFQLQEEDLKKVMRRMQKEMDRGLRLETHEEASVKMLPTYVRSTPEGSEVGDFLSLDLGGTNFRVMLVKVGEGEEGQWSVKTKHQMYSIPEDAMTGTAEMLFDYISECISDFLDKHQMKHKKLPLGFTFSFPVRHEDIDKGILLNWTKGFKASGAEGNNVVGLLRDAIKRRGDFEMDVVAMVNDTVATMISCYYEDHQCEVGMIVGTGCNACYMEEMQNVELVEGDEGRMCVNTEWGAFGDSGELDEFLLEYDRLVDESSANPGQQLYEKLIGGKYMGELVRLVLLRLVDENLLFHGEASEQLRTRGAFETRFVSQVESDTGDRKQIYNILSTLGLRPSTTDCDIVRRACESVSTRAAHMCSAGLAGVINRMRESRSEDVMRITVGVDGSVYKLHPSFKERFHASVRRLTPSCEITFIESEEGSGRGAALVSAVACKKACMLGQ
Summary of the method: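 N-terminal His6-tagged human GK, expressed in E. coli BL21(DE3), purified on Ni-NTA. NADPH formation followed as rate of A340. Fold activation taken against DMSO control (100%), and maximum fold reported.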

[2] = target: T2, Hexokinase-4 (Homo sapiens, UniProt P35557); assay: Activation of human recombinant glucokinase expressed in Escherichia coli BL21(DE3) coexpressing G6PDH assessed as glucose 6-phosphate formation by spectrometric analysis
T2 sequence (P35557 whole entry): T1 sequence (whole entry)

[3] = Clearance in ICR mouse at 10 mg/kg, iv; format: ADME, organism-based; set-up: dose 10 mg/kg, route intravenous; settings: in vivo
Summary of the method: (§1)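 Mice received a single iv dose of 10 mg/kg or a single po dose of 20 mg/kg. Vehicle was DMSO, tween-80 and normal saline. Plasma concentration–time data gave CL, Vss and t1/2 from the iv arm, and Cmax, Tmax, AUC0-∞ and F from the po arm. Values are the average of three runs.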

[4] = tested on: Mus musculus; assay: Hypoglycemic activity in ICR mouse assessed as reduction in blood glucose level at 10 mg/kg, po measured within 1 hr relative to control; format: functional; set-up: scale not given: the % may be the effect or the level left
Summary of the method: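 Male ICR mice, 8 weeks old, on a reversed light cycle, were fasted 2 h with water allowed and grouped by body weight. They were dosed orally with 10 mg/kg or with vehicle (0.5% carboxymethylcellulose). Blood glucose was tracked, with ΔBG taken from 0 min, and reduction expressed against vehicle within 1 h. Mean ± SEM, n = 6.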

[5] = Oral bioavailability in ICR mouse at 20 mg/kg; format: ADME, organism-based; settings: in vivo; summary of the method: as §1
[6] = Half life in ICR mouse at 10 mg/kg, iv; format: ADME, organism-based; set-up: dose 10 mg/kg, route intravenous; settings: in vivo; summary of the method: as §1
[7] = Volume of distribution at steady state in ICR mouse at 10 mg/kg, iv; format: ADME, organism-based; set-up: dose 10 mg/kg, route intravenous; settings: in vivo, read-out: Vdss; summary of the method: as §1
[8] = Tmax in ICR mouse at 20 mg/kg, po; format: ADME, organism-based; set-up: dose 20 mg/kg, route oral; settings: in vivo; summary of the method: as §1
[9] = Cmax in ICR mouse at 20 mg/kg, po; format: ADME, organism-based; set-up: dose 20 mg/kg, route oral; settings: in vivo; summary of the method: as §1
[10] = target: T1, Hexokinase-4 (Homo sapiens); assay: Ratio of EC50 for GK50 to compound for activation of human recombinant glucokinase expressed in Escherichia coli BL21(DE3) coexpressing G6PDH assessed as glucose 6-phosphate formation by spectrometric analysis
Summary of the method: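 EC50 obtained in the same G6PDH-coupled A340 assay of His6-tagged human GK, with GK50 run in parallel. Six compound concentrations per curve, and fold activity over DMSO control fitted to a four-parameter logistic sigmoid. Values are means of three independent experiments.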

[11] = AUC (0 to infinity) in ICR mouse at 20 mg/kg, po; format: ADME, organism-based; set-up: time infinity, dose 20 mg/kg, route oral; settings: plasma; summary of the method: as §1

Compound | fold change (FC) [1] | EC50 [2] | other results
CC(C)=CCOc1cc(Oc2ccc(S(=O)(=O)C3CC3)cc2)cc(C(=O)NC2=NC(=O)CS2)c1 | 1.5 | 0.12 µM | 
CC(C)=CCOc1cc(Oc2ccc(S(=O)(=O)N3C[C@@H](C)O[C@@H](C)C3)cc2)cc(C(=O)Nc2ccn(C)n2)c1 | 1.8 | 0.265 µM | 
CC(C)=CCOc1cc(Oc2ccc(S(=O)(=O)N3CC4CCC(C3)O4)cc2)cc(C(=O)Nc2cc(C)n(C)n2)c1 | 1.5 | 0.144 µM | 
CC(C)=CCOc1cc(Oc2ccc(S(=O)(=O)N3CCOCC3)cc2)cc(C(=O)Nc2ccn(C)n2)c1 | 3 | 0.297 µM | 
CC(C)=CCOc1cc(Oc2ccc(S(=O)(=O)N3CCOCC3)cc2)cc(C(=O)Nc2cc(C)n(C)n2)c1 | 1.5 | 0.0951 µM | 
CC(C)=CCOc1cc(Oc2ccc(S(=O)(=O)N3CC4CCC(C3)O4)cc2)cc(C(=O)Nc2ccn(C)n2)c1 | 1.7 | 0.242 µM | 
CC(C)=CCOc1cc(Oc2ccc(S(=O)(=O)C3CC3)cc2)cc(C(=O)Nc2nc(C(C)(C)C)cs2)c1 | 0.7 | 0.89 µM | 
COC1CCN(S(=O)(=O)c2ccc(Oc3cc(OCC=C(C)C)cc(C(=O)Nc4cc(C)n(C)n4)c3)cc2)CC1 | 1.8 | 0.46 µM | 
CC(C)=CCOc1cc(Oc2ccc(S(=O)(=O)N3CC4CCC(C3)O4)cc2)cc(C(=O)Nc2ncc(F)s2)c1 | 1.9 | 0.078 µM | 
CC(C)=CCOc1cc(Oc2ccc(S(=O)(=O)N3CC4CCC(C3)O4)cc2)cc(C(=O)Nc2nccs2)c1 | 1.7 | 0.101 µM | 
CC(C)=CCOc1cc(Oc2ccc(S(=O)(=O)C3CC3)cc2)cc(C(=O)Nc2nccn3ccnc23)c1 |  | > 1 µM | 
CC(C)=CCOc1cc(Oc2ccc(S(=O)(=O)C3CC3)cc2)cc(C(=O)Nc2cc(C)n(C)n2)c1 | 1.5 | 0.0901 µM | 
CC(C)=CCOc1cc(Oc2ccc(S(=O)(=O)N3C[C@@H](C)O[C@@H](C)C3)cc2)cc(C(=O)Nc2ncc(F)s2)c1 | 1.7 | 0.0654 µM | 
CC(C)=CCOc1cc(Oc2ccc(S(=O)(=O)C3CC3)cc2)cc(C(=O)Nc2cnc(C)cn2)c1 | 1.6 | 0.165 µM | 
CC(C)=CCOc1cc(Oc2ccc(S(=O)(=O)N3CC[C@H](F)C3)cc2)cc(C(=O)Nc2ccn(C)n2)c1 | 2.1 | 0.0835 µM | 
COC1CCN(S(=O)(=O)c2ccc(Oc3cc(OCC=C(C)C)cc(C(=O)Nc4ccn(C)n4)c3)cc2)CC1 | 1.7 | 0.491 µM | 
COC1CCN(S(=O)(=O)c2ccc(Oc3cc(OCC=C(C)C)cc(C(=O)Nc4nccs4)c3)cc2)CC1 | 1.7 | 0.0904 µM | 
CC(C)=CCOc1cc(Oc2ccc(S(=O)(=O)C3CC3)cc2)cc(C(=O)Nc2nc(-c3ccc(F)cc3)cs2)c1 | 0.9 | 0.25 µM | 

The next lines start with results.

fold change (FC) [1] | EC50 [2] | Compound | other results
1.9 | 0.0631 µM | CC(C)=CCOc1cc(Oc2ccc(S(=O)(=O)N3CC[C@H](F)C3)cc2)cc(C(=O)Nc2cc(C)n(C)n2)c1 | 
1.7 | 0.0646 µM | COC1CCN(S(=O)(=O)c2ccc(Oc3cc(OCC=C(C)C)cc(C(=O)Nc4ncc(F)s4)c3)cc2)CC1 | 
1.8 | 0.052 µM | CC(C)=CCOc1cc(Oc2ccc(S(=O)(=O)N3CCOCC3)cc2)cc(C(=O)Nc2ncc(F)s2)c1 | 
1.9 | 0.0523 µM | CC(C)=CCOc1cc(Oc2ccc(S(=O)(=O)N3CC[C@H](F)C3)cc2)cc(C(=O)Nc2nccs2)c1 | 
2.4 | 0.0283 µM | CC(C)=CCOc1cc(Oc2ccc(S(=O)(=O)C3CC3)cc2)cc(C(=O)Nc2nccs2)c1 | clearance [3]: 3.33 mL/min/kg; Activity [4]: 5.5%; bioavailability [5]: 38.6%; half-life [6]: 2.3 h; Vd [7]: 0.28 L/kg; Tmax [8]: 1 h; Cmax [9]: 15800 ng/mL; Ratio EC50 [10]: 8; AUC(0-inf) [11]: 39800 ng·h/mL
1.6 | 0.0448 µM | CC(C)=CCOc1cc(Oc2ccc(S(=O)(=O)N3C[C@@H](C)O[C@@H](C)C3)cc2)cc(C(=O)Nc2cc(C)n(C)n2)c1 | 
2.1 | 0.048 µM | CC(C)=CCOc1cc(Oc2ccc(S(=O)(=O)N3CCOCC3)cc2)cc(C(=O)Nc2nccs2)c1 | 
1.8 | 0.0477 µM | CC(C)=CCOc1cc(Oc2ccc(S(=O)(=O)C3CC3)cc2)cc(C(=O)Nc2ncc(F)s2)c1 | 
1.5 | 0.0626 µM | CC(C)=CCOc1cc(Oc2ccc(S(=O)(=O)N3C[C@@H](C)O[C@@H](C)C3)cc2)cc(C(=O)Nc2nccs2)c1 | 
2.2 | 0.0448 µM | CC(C)=CCOc1cc(Oc2ccc(S(=O)(=O)N3CC[C@H](F)C3)cc2)cc(C(=O)Nc2ncc(F)s2)c1 | clearance [3]: 17.8 mL/min/kg; Activity [4]: 8.1%; bioavailability [5]: 9.5%; half-life [6]: 5.9 h; Vd [7]: 1.2 L/kg; Tmax [8]: 1 h; Cmax [9]: 1090 ng/mL; AUC(0-inf) [11]: 1790 ng·h/mL
